Series [1] relates to Trypanosoma cruzi. Description: Antitrypanosomal activity against Trypanosoma cruzi Y strain infected in BESM cells assessed as reduction of parasite number after 72 hrs. The format is functional, organism-based. The method in brief:
(§1)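 BESM cells in RPMI-1640 with 5% heat-inactivated FCS (37 °C, 5% CO2) infected with Y-strain trypomastigotes, then given fresh medium with inhibitor at 0, 0.3, 1, 3 and 10 μM for 72 h. Fixed in 4% paraformaldehyde and stained with DAPI (0.1 μg/mL), then imaged. Nuclei were sorted by size: host >150 μm², parasite 2-4 μm². The parasite/host nuclei ratio gave the IC50, and the loss of host nuclei gave cytotoxicity. Duplicate or triplicate runs averaged.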

Series [2] can be described thus: Cytotoxicity against BEMS cells. The format is cell-based. Conditions: Bos taurus. In short, it runs like this:
as §1

In series [3] the target is Cruzipain (Trypanosoma cruzi) (UniProt P25779). As to the kind of experiment: (§2) Inhibition of Trypanosoma cruzi cruzain.
Sequence of Cruzipain (Trypanosoma cruzi) (P25779 123-467 limits assumed): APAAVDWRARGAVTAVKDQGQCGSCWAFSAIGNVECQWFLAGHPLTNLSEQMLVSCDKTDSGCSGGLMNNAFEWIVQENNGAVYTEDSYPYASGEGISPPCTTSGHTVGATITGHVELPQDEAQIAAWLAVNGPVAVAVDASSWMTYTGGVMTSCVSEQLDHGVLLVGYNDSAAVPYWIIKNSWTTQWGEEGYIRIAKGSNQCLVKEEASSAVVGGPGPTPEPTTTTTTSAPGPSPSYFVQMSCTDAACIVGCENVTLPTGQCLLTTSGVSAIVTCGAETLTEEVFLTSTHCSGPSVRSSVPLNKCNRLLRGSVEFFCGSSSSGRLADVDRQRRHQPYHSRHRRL
In a further series the target is Cruzipain (Trypanosoma cruzi, UniProt P25779). Described as §2.
Sequence of Cruzipain (P25779 whole entry): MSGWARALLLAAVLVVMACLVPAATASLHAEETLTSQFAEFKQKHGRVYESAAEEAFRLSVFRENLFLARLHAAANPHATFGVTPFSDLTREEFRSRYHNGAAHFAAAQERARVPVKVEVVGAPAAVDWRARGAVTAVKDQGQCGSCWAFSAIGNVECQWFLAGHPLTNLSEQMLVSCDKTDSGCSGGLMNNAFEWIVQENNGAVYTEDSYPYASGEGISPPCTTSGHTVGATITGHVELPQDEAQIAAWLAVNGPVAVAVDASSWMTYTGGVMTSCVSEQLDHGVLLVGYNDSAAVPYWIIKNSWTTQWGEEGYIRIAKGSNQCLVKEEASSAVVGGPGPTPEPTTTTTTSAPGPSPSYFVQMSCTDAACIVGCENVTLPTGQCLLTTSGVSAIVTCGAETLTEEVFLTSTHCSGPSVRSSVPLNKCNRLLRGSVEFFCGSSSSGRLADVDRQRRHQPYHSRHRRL
Series [4] deals with Cruzipain (Trypanosoma cruzi) (UniProt P25779). As to the kind of experiment: Ratio of kinact to Ki for Trypanosoma cruzi cruzain.
The subject of series [5] is Trypanosoma cruzi. As to the kind of experiment: Antitrypanosomal activity against Trypanosoma cruzi trypomastigotes infected mouse model assessed as chagas disease symptoms at 20 mg/kg, ip bid for 27 days measured after 77 days of post infection.
Series [6] has as its system Trypanosoma cruzi. Description: Antitrypanosomal activity against Trypanosoma cruzi trypomastigotes infected in C3H mouse assessed as infection in colon at 20 mg/kg, ip bid for 27 days. The format is functional, organism-based. Details: dose 20 mg/kg. The method in brief:
(§3)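 Female C3H mice (mean 22 g) infected ip with 1.2 × 10⁶ tissue-culture trypomastigotes. From 24 h post-infection, treated (n=5) with 20 mg/kg ip b.i.d. for 27 days in 70% DMSO:30% water, prepared daily; untreated controls n=3. Mice were sacrificed at day 77 post-infection for symptom scoring and histopathology of heart, skeletal muscle, liver, spleen and colon.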

The subject of series [7] is Trypanosoma cruzi. As to the kind of experiment: Antitrypanosomal activity against Trypanosoma cruzi trypomastigotes infected in C3H mouse assessed as acute chagas disease symptoms at 20 mg/kg, ip bid for 27 days. Format: functional, organism-based. Also noted: dose 20 mg/kg. The method in brief:
as §3

A further series relates to Mus musculus. Description: Toxicity in Trypanosoma cruzi trypomastigotes infected mouse model at 20 mg/kg, ip bid for 27 days. Conditions: in vivo, 648 h.
For series [8], the system named is Trypanosoma cruzi. As to the kind of experiment: Antitrypanosomal activity against Trypanosoma cruzi trypomastigotes infected in C3H mouse assessed as infection in heart at 20 mg/kg, ip bid for 27 days. Format: functional, organism-based. Details: dose 20 mg/kg. In short, it runs like this: as §3
The test system of series [9] is Trypanosoma cruzi. Description: Antitrypanosomal activity against Trypanosoma cruzi trypomastigotes infected in C3H mouse assessed as infection in skeletal muscle at 20 mg/kg, ip bid for 27 days. Conditions: Muscle tissue. Details: dose 20 mg/kg. Format: functional, organism-based. The method in brief: as §3
Series [10] deals with Trypanosoma cruzi. Description: Antitrypanosomal activity against Trypanosoma cruzi trypomastigotes infected in C3H mouse assessed as infection in spleen at 20 mg/kg, ip bid for 27 days. The format is functional, organism-based. Also noted: dose 20 mg/kg. In short, it runs like this:
as §3

Series [11] concerns Trypanosoma cruzi. Description: Antitrypanosomal activity against Trypanosoma cruzi trypomastigotes infected in C3H mouse assessed as infection in liver at 20 mg/kg, ip bid for 27 days. Format: functional, organism-based. Details: dose 20 mg/kg. In short, it runs like this: as §3

The source made the active and inactive calls. The calls are words filed in the database; no cut-off is given here.

With `CCC(C(=O)COc1c(F)c(F)cc(F)c1F)n1cc([C@@](C)(NCc2ccc3ncccc3c2)C2CCC2)nn1` (mixture of isomers), the half-inhibitory concentration (IC50) in the series on Trypanosoma cruzi [1] is 5.8 µM; in [2] it was over 10 µM. Besides, the Kinact in [3] is 0.096 s⁻¹. Further, the affinity on Cruzipain corresponds to a Ki of 0.35 µM. For the same compound, the Ratio in series [4] is 522000 M⁻¹ s⁻¹.
Turning to `CCC(C(=O)COc1c(F)c(F)cc(F)c1F)n1cc([C@@](C)(NCc2ccc3ncccc3c2)C(C)C)nn1` (some centres undefined), the IC50 is 8.3 µM in the series on Trypanosoma cruzi [1] and over 10 µM in [2]. For the same compound, the Kinact in series [3] was 0.066 s⁻¹. This compound also yielded a Ki at Cruzipain of 1.04 µM. The Ratio in series [4] came to 124000 M⁻¹ s⁻¹.
Take `CCCCC(C(=O)COc1c(F)c(F)cc(F)c1F)n1cc([C@@](C)(NCc2ccc3ncccc3c2)C(C)C)nn1` (some centres undefined): the outcome with Trypanosoma cruzi [5], with Trypanosoma cruzi [6], in the series with Trypanosoma cruzi [8], with Trypanosoma cruzi [10] and in the series on Trypanosoma cruzi [11] was Active. The half-maximal inhibitory concentration (IC50) in the series on Trypanosoma cruzi [1] was 5.1 µM; in series [2] it was over 10 µM. Further, the Activity entry in the series with Trypanosoma cruzi [7] and with Mus musculus was “Non-toxic” in each case. Moreover, the result in the series with Trypanosoma cruzi [9] was inactive.
On to `CCCCC(C(=O)COc1c(F)c(F)cc(F)c1F)n1cc([C@@](C)(NCc2ccc3ncccc3c2)C2CCCCC2)nn1` (some centres undefined), for which, in series [3], the Kinact stood at 0.037 s⁻¹. At Cruzipain, this compound registered a Ki of 1.22 µM. For the same compound, the Ratio in [4] is 58000 M⁻¹ s⁻¹.
As for `CCCCC(C(=O)COc1c(F)c(F)cc(F)c1F)n1cc([C@](C)(CC(C)C)NCc2ccc3ncccc3c2)nn1` (some centres undefined), the figures for the IC50 (in the series with Trypanosoma cruzi [1]; in series [2]) were 3.1 µM and over 10 µM, respectively. In addition, the Kinact in [3] is 0.036 s⁻¹. The affinity on Cruzipain, expressed as Ki, was 0.1 µM. The Ratio in series [4] was determined as 657000 M⁻¹ s⁻¹.
The corresponding values for `CCC(C(=O)COc1c(F)c(F)cc(F)c1F)n1cc([C@](C)(CC(C)C)NCc2ccc3ncccc3c2)nn1` (some centres undefined) are 5.7 µM, over 10 µM, 0.048 s⁻¹, 0.19 µM and 487000 M⁻¹ s⁻¹.
Regarding `CCCCC(C(=O)COc1c(F)c(F)cc(F)c1F)n1cc([C@@](C)(NCc2ccc3ncccc3c2)C2CCC2)nn1` (some centres undefined), the 50% inhibitory concentration (IC50) is 4.1 µM with Trypanosoma cruzi [1] and over 10 µM in series [2]. In series [3], this compound displayed a Kinact of 0.047 s⁻¹. The inhibition constant Ki at Cruzipain amounted to 0.13 µM. Besides, in [4], the Ratio was determined as 680000 M⁻¹ s⁻¹.
For `CCCCC(C(=O)COc1c(F)c(F)cc(F)c1F)n1cc([C@@](C)(NCc2ccc3ncccc3c2)C2CCCC2)nn1` (some centres undefined), the IC50 came to 4.2 µM with Trypanosoma cruzi [1] and 10 µM in [2]. The affinity on Cruzipain corresponds to a Ki of 0.11 µM.
As to `CCCCC(C(=O)COc1c(F)c(F)cc(F)c1F)n1cc([C@@](C)(NCc2ccc3ncccc3c2)C2CC2)nn1` (some centres undefined), the concentration for half-maximal inhibition (IC50) in the series on Trypanosoma cruzi [1] was 4.3 µM; in series [2] it was over 10 µM. The same compound had a Kinact in series [3] of 0.089 s⁻¹. This compound had an inhibitory constant (Ki) at Cruzipain of 0.94 µM. Besides, in series [4], the Ratio was 179000 M⁻¹ s⁻¹.
The compound `CC(C(=O)COc1c(F)c(F)cc(F)c1F)n1cc([C@@](C)(NCc2ccc3ncccc3c2)C(C)C)nn1` (some centres undefined) yielded a Kinact in [3] of 0.043 s⁻¹. The same compound registered a Ki on Cruzipain of 6.76 µM. The Ratio in series [4] stood at 12300 M⁻¹ s⁻¹.

One may read the IC50 as the point on the concentration scale where inhibition reaches its midpoint. In general, Ki refers to the dissociation constant of the complex between target and ligand, obtained from inhibition or displacement. A low value points to tighter binding.
